Assay results reported in ChEMBL document CHEMBL3804761, “Synthesis of a stable and orally bioavailable englerin analogue” (Bioorg Med Chem Lett, 2016).

What was measured:
Assay type in all cases: functional
[1] = Growth inhibition of human UACC62 cells assessed as cell growth at 10 uM incubated for 48 hrs by sulforhodamine B assay relative to control; settings: UACC-62, 48 h, read-out: Activity
How it was run: (§1)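 NCI 60-cell line standard protocol, one-dose screen: single final concentration 10 µM, 2-day drug exposure, sulforhodamine B (SRB) endpoint; read-out is growth percent relative to untreated control.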

NCI/ADR-RES = test: Growth inhibition of human NCI/ADR-RES cells incubated for 48 hrs by sulforhodamine B assay
How it was run: (§2)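 NCI 60-cell-line panel, standard protocol. Cells exposed to compound for two days, growth read by sulforhodamine B staining. Tested at five 10-fold dilutions, top concentration 100 µM, to give dose-response curves.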

[2] = Growth inhibition of human HCC2998 cells incubated for 48 hrs by sulforhodamine B assay; settings: HCC 2998, 48 h; how it was run: as §2
[3] = Growth inhibition of human HCT116 cells incubated for 48 hrs by sulforhodamine B assay; settings: HCT-116, 48 h; how it was run: as §2
HT-29 = test: Growth inhibition of human HT-29 cells incubated for 48 hrs by sulforhodamine B assay; settings: HT-29, 48 h; how it was run: as §2
Malme-3M = test: Growth inhibition of human MALME-3M cells incubated for 48 hrs by sulforhodamine B assay; how it was run: as §2
MDA-MB-468 = test: Growth inhibition of human MDA-MB-468 cells incubated for 48 hrs by sulforhodamine B assay; settings: MDA-MB-468, 48 h; how it was run: as §2
K562 = test: Growth inhibition of human K562 cells incubated for 48 hrs by sulforhodamine B assay; settings: K562, 48 h; how it was run: as §2
[4] = Growth inhibition of human MOLT4 cells assessed as cell growth at 10 uM incubated for 48 hrs by sulforhodamine B assay relative to control; settings: MOLT-4, 48 h, read-out: Activity
How it was run: (§3)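 Run in the standard NCI 60-cell-line screen. Cells were exposed to drug for two days, and the read-out was sulforhodamine B staining. Compound was tested at a single final concentration of 10 µM in every line, and results are reported as growth percent.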

MDA-MB-231 = test: Growth inhibition of human MDA-MB-231 cells assessed as cell growth at 10 uM incubated for 48 hrs by sulforhodamine B assay relative to control; settings: MDA-MB-231, 48 h, read-out: Activity; how it was run: as §3
[5] = Growth inhibition of human RXF393 cells assessed as cell growth at 10 uM incubated for 48 hrs by sulforhodamine B assay relative to control; settings: RXF 393, 48 h, read-out: Activity; how it was run: as §3
T47D = test: Growth inhibition of human T47D cells assessed as cell growth at 10 uM incubated for 48 hrs by sulforhodamine B assay relative to control; settings: read-out: Activity; how it was run: as §1
SK-MEL-28 = test: Growth inhibition of human SK-MEL-28 cells incubated for 48 hrs by sulforhodamine B assay; settings: SK-MEL-28, 48 h; how it was run: as §2
SR [6] = test: Growth inhibition of human SR cells assessed as cell growth at 10 uM incubated for 48 hrs by sulforhodamine B assay relative to control; settings: read-out: Activity; how it was run: as §3
[7] = Growth inhibition of human Caki1 cells incubated for 48 hrs by sulforhodamine B assay; settings: CAKI-1, 48 h; how it was run: as §2
[8] = Growth inhibition of human IGROV1 cells incubated for 48 hrs by sulforhodamine B assay; settings: IGROV-1, 48 h; how it was run: as §2
[9] = Growth inhibition of human SF268 cells assessed as cell growth at 10 uM incubated for 48 hrs by sulforhodamine B assay relative to control; settings: SF-268, 48 h, read-out: Activity; how it was run: as §3
MDA-MB-435 = test: Growth inhibition of human MDA-MB-435 cells assessed as cell growth at 10 uM incubated for 48 hrs by sulforhodamine B assay relative to control; settings: MDA-MB-435, 48 h, read-out: Activity; how it was run: as §3
[10] = Growth inhibition of human SKOV3 cells incubated for 48 hrs by sulforhodamine B assay; settings: SK-OV-3, 48 h
How it was run: (§4)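 Tested in the standard NCI 60-cell-line protocol with two-day drug exposure and a sulforhodamine B endpoint. Compounds were first screened at a single final concentration of 10 µM, reported as growth percent. They were then run as five 10-fold dilutions starting from a high concentration of 100 µM to give dose-response curves.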

U-251 = test: Growth inhibition of human U251 cells assessed as cell growth at 10 uM incubated for 48 hrs by sulforhodamine B assay relative to control; settings: U-251, 48 h, read-out: Activity; how it was run: as §1
NCI-H226 = test: Growth inhibition of human NCI-H226 cells assessed as cell growth at 10 uM incubated for 48 hrs by sulforhodamine B assay relative to control; settings: NCI-H226, 48 h, read-out: Activity; how it was run: as §3
[11] = Growth inhibition of human SF539 cells assessed as cell growth at 10 uM incubated for 48 hrs by sulforhodamine B assay relative to control; settings: SF-539, 48 h, read-out: Activity
How it was run: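 Single-dose screen in the NCI 60-cell-line panel at one final concentration of 10 µM. Two-day drug exposure with a sulforhodamine B endpoint. Values are growth percent for each cell line.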

A498 = test: Growth inhibition of human A498 cells incubated for 48 hrs by sulforhodamine B assay; settings: A498, 48 h
[12] = Growth inhibition of human BT549 cells incubated for 48 hrs by sulforhodamine B assay; settings: BT-549, 48 h; how it was run: as §2
[13] = Growth inhibition of human DU145 cells assessed as cell growth at 10 uM incubated for 48 hrs by sulforhodamine B assay relative to control; settings: DU-145, 48 h, read-out: Activity; how it was run: as §3
[14] = Growth inhibition of human UACC257 cells incubated for 48 hrs by sulforhodamine B assay; settings: UACC-257, 48 h; how it was run: as §4
SR [15] = test: Growth inhibition of human SR cells incubated for 48 hrs by sulforhodamine B assay; how it was run: as §4
NCI-H23 = test: Growth inhibition of human NCI-H23 cells incubated for 48 hrs by sulforhodamine B assay; settings: NCI-H23, 48 h; how it was run: as §2
[16] = read-out: pLC50 (the source's name) (converted)

**Q.** What does the source list for `C/C(=C\C(=O)O[C@H]1[C@@H]2[C@H](C)CC[C@H]2[C@]2(C)O[C@@]1(C(C)C)C[C@H]2NC(=O)CO)c1ccccc1`?
**A.** growth at 10 µM [1]: 102%; GI50 (NCI/ADR-RES): 7.94 µM; LC50 (NCI/ADR-RES): > 100 µM; TGI (NCI/ADR-RES; read-out: pTGI (converted)): 69.2 µM; GI50 [2]: 34.7 µM; LC50 [2]: > 100 µM; TGI ([2]; read-out: pTGI (converted)): > 100 µM; GI50 [3]: 32.4 µM; LC50 [3]: > 100 µM; TGI ([3]; read-out: pTGI (converted)): > 100 µM; GI50 (HT-29): 40.7 µM; LC50 (HT-29): > 100 µM; TGI (HT-29; read-out: pTGI (converted)): > 100 µM; GI50 (Malme-3M): 26.3 µM; LC50 (Malme-3M): > 100 µM; TGI (Malme-3M; read-out: pTGI (converted)): > 100 µM; GI50 (MDA-MB-468): 28.8 µM; CC50 (MDA-MB-468; [16]): > 100 µM; TGI (MDA-MB-468; read-out: pTGI (converted)): > 100 µM; GI50 (K562): 31.6 µM; CC50 (K562; [16]): > 100 µM; TGI (K562; read-out: pTGI (converted)): > 100 µM; growth at 10 µM [4]: 125%; growth at 10 µM (MDA-MB-231): 99.6%; growth at 10 µM [5]: 73.5%; growth at 10 µM (T47D): 89.3%; GI50 (SK-MEL-28): 45.7 µM; LC50 (SK-MEL-28): > 100 µM; TGI (SK-MEL-28; read-out: pTGI (converted)): > 100 µM; growth at 10 µM (SR [6]): 117%; GI50 [7]: 40.7 µM; LC50 [7]: > 100 µM; TGI ([7]; read-out: pTGI (converted)): > 100 µM; GI50 [8]: > 100 µM; CC50 [8, 16]: > 100 µM; TGI ([8]; read-out: pTGI (converted)): > 100 µM; growth at 10 µM [9]: 106%; growth at 10 µM (MDA-MB-435): 106%; GI50 [10]: 30.2 µM; LC50 [10]: > 100 µM; TGI ([10]; read-out: pTGI (converted)): > 100 µM; growth at 10 µM (U-251): 91.8%; growth at 10 µM (NCI-H226): 90.7%; growth at 10 µM [11]: 91.2%; LC50 (A498): 23.4 µM; GI50 (A498; read-out: GI50): 1.15 µM; GI50 (A498; read-out: pGI50 (converted)): 1.15 µM; TGI (A498; read-out: pTGI (converted)): 4.27 µM; GI50 [12]: 22.4 µM; CC50 [12, 16]: > 100 µM; TGI ([12]; read-out: pTGI (converted)): 69.2 µM; growth at 10 µM [13]: 119%; GI50 [14]: 34.7 µM; CC50 [14, 16]: > 100 µM; TGI ([14]; read-out: pTGI (converted)): > 100 µM; GI50 (SR [15]): 26.3 µM; LC50 (SR [15]): > 100 µM; TGI (SR [15]; read-out: pTGI (converted)): 74.1 µM; GI50 (NCI-H23): 38.9 µM; LC50 (NCI-H23): > 100 µM; TGI (NCI-H23; read-out: pTGI (converted)): > 100 µM
